Assay results reported in ChEMBL document CHEMBL4393681, “The identification of naturally occurring labdane diterpenoid calcaratarin D as a potential anti-inflammatory agent” (Eur J Med Chem, 2019).

How the values were obtained:
RAW264.7 [1] = test: Anti-inflammatory activity in mouse RAW264.7 cells assessed as inhibition of LPS-induced TNFalpha production at 0.1 uM pretreated for 1 hr followed by LPS stimulation and measured after 18 hrs by ELISA relative to control; format: functional; design: scale not given: the % may be the effect or the level left
In short: (§1)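 DMSO stocks (100 mM) were tested at 0.1, 1, 5 and 20 µM on LPS-stimulated RAW264.7 cells, with dexamethasone 1 µM as positive control. Secreted TNF-α or IL-6 was normalized to the percentage of viable LPS-stimulated cells at each concentration. Mean of three separate experiments, each in triplicate.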

RAW264.7 [2] = test: Anti-inflammatory activity in mouse RAW264.7 cells assessed as inhibition of LPS-induced TNFalpha production at 1 uM pretreated for 1 hr followed by LPS stimulation and measured after 18 hrs by ELISA relative to control; format: functional; design: scale not given: the % may be the effect or the level left; in short: as §1
[3] = Cytotoxicity against mouse RAW264.7 cells assessed as cell viability at 0.1 uM incubated for 18 hrs by celltiter-glo luminescent assay relative to control; format: cell-based; settings: read-out: Activity
In short: (§2)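 Non-stimulated RAW264.7 cells were exposed to 0.1, 1, 5 and 20 µM compound from 100 mM DMSO stocks. Percent viability is the mean of three separate experiments with triplicate samples.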

[4] = Cytotoxicity against mouse RAW264.7 cells assessed as cell viability at 1 uM incubated for 18 hrs by celltiter-glo luminescent assay relative to control; format: cell-based; settings: read-out: Activity; in short: as §2
[5] = Cytotoxicity against mouse RAW264.7 cells assessed as cell viability at 5 uM incubated for 18 hrs by celltiter-glo luminescent assay relative to control; format: cell-based; settings: read-out: Activity; in short: as §2
[6] = Cytotoxicity against mouse RAW264.7 cells assessed as cell viability at 20 uM incubated for 18 hrs by celltiter-glo luminescent assay relative to control; format: cell-based; settings: read-out: Activity; in short: as §2
RAW264.7 [7] = test: Anti-inflammatory activity in mouse RAW264.7 cells assessed as inhibition of LPS-induced TNFalpha production at 5 uM pretreated for 1 hr followed by LPS stimulation and measured after 18 hrs by ELISA relative to control; format: functional; design: scale not given: the % may be the effect or the level left; in short: as §1
RAW264.7 [8] = test: Anti-inflammatory activity in mouse RAW264.7 cells assessed as inhibition of LPS-induced TNFalpha production at 20 uM pretreated for 1 hr followed by LPS stimulation and measured after 18 hrs by ELISA relative to control; format: functional; design: scale not given: the % may be the effect or the level left; in short: as §1
RAW264.7 [9] = test: Anti-inflammatory activity in mouse RAW264.7 cells assessed as inhibition of LPS-induced IL-6 production at 0.1 uM pretreated for 1 hr followed by LPS stimulation and measured after 18 hrs by ELISA relative to control; format: functional; design: scale not given: the % may be the effect or the level left; in short: as §1
RAW264.7 [10] = test: Anti-inflammatory activity in mouse RAW264.7 cells assessed as inhibition of LPS-induced IL-6 production at 1 uM pretreated for 1 hr followed by LPS stimulation and measured after 18 hrs by ELISA relative to control; format: functional; design: scale not given: the % may be the effect or the level left; in short: as §1
RAW264.7 [11] = test: Anti-inflammatory activity in mouse RAW264.7 cells assessed as inhibition of LPS-induced IL-6 production at 5 uM pretreated for 1 hr followed by LPS stimulation and measured after 18 hrs by ELISA relative to control; format: functional; design: scale not given: the % may be the effect or the level left; in short: as §1
RAW264.7 [12] = test: Anti-inflammatory activity in mouse RAW264.7 cells assessed as inhibition of LPS-induced IL-6 production at 20 uM pretreated for 1 hr followed by LPS stimulation and measured after 18 hrs by ELISA relative to control; format: functional; design: scale not given: the % may be the effect or the level left; in short: as §1

Structure (SMILES)	Activity (RAW264.7 [1]) [%]	Activity (RAW264.7 [2]) [%]	viability at 18 h, 0.1 µM [3] [%]	viability at 18 h, 1 µM [4] [%]	viability at 18 h, 5 µM [5] [%]	viability at 18 h, 20 µM [6] [%]	Activity (RAW264.7 [7]) [%]	Activity (RAW264.7 [8]) [%]	Activity (RAW264.7 [9]) [%]	Activity (RAW264.7 [10]) [%]	Activity (RAW264.7 [11]) [%]	Activity (RAW264.7 [12]) [%]
C=C1CC[C@H]2C(C)(C)CCC[C@]2(C)[C@H]1CC=O	104	91.7	100	101	101	91.9	73.7	48.5	100	95	93	72.8
C=C1CC[C@H]2C(C)(C)CCC[C@]2(C)[C@H]1C/C=C1\C(=O)OC[C@H]1O	98.7	71.6	100	95.5	81.7	47.5	17.5	4.8	100.7	76.9	32.2	10.1
CC1(C)CCC[C@@]2(C)[C@H]1CC[C@]1(CO1)[C@@H]2C/C=C1\CCOC1=O	100.3	88.3	97.8	97.6	95.1	85.7	55.6	33.1	102.3	92.3	81.4	63.9
C=C1CC[C@H]2C(C)(C)CCC[C@]2(C)[C@H]1C[C@H](O)[C@H]1C(=O)OC[C@H]1O	111.1	108.6	108	106	107	98.3	109.5	86.8	104.6	101.7	104.3	71.8
C=C1CC[C@H]2C(C)(C)CCC[C@]2(C)[C@H]1C/C=C1\CC(OC)OC1=O (stereo not given in full)	104.7	77.7	102	102	101	100	44.7	27.5	101	79.1	70	59.9
C=C1CC[C@H]2C(C)(C)CCC[C@]2(C)[C@H]1C[C@@H](O)C1=CCOC1=O [CURCUCOMOSIN C]	112	101.5	109	111	108	91.9	79.3	33.4	100.6	84	75.6	47.1
C=C1CC[C@H]2C(C)(C)CCC[C@]2(C)[C@H]1C/C=C1\C=COC1=O	94.1	84.6	102	97.7	90.8	82.6	53.6	26.6	99	99.6	85.9	61.5
CC1(C)CCC[C@]2(C)[C@H]3CC(=O)O[C@]3(C)CC[C@@H]12	104.8	101	99.3	96.6	97.2	95.9	79.9	63.9	94.6	100.3	93.8	89.7
C=C1CC[C@H]2C(C)(C)CCC[C@]2(C)[C@H]1C/C=C1\CC(OCC)OC1=O (stereo not given in full)	101.6	86.8	102	100	94.9	96.3	65.3	48.1	102.3	100.3	95.9	80.9
CC1(C)CCC[C@@]2(C)[C@H]1CC[C@@]1(CO1)[C@@H]2C/C=C1\CCOC1=O	114.8	88.6	101	97	90.9	80.4	48.4	20.5	101.6	79.7	35.2	22.3
C=C1CC[C@H]2C(C)(C)CCC[C@]2(C)[C@H]1C/C=C(\CCO)C(=O)O	104.7	80.7	102	99.2	96.6	87.6	60.7	50.2	106	88.3	79.9	63.5
C=C1CC[C@H]2C(C)(C)CCC[C@]2(C)[C@H]1C/C=C1\CCOC1=O	104.4	94.6	103	107	102	100	73.1	52.6	103	93.9	83.9	76.3
C=C1CC[C@H]2C(C)(C)CCC[C@]2(C)[C@H]1C/C=C1\CC(O)OC1=O (stereo not given in full)	100.2	89.6	102	92.7	86.3	79	81.9	71.1	99.1	82.4	64	59.4
C=C1CC[C@H]2C(C)(C)CCC[C@]2(C)[C@H]1/C=C/C1=CCOC1=O [VILLOSIN]	80.4	86.6	104	105	103	59	74.6	133.5	98.4	87.6	101.5	170.1
C=C1CC[C@H]2C(C)(C)CCC[C@]2(C)[C@H]1C/C=C1/CCOC1=O	99.8	81.8	103	101	95.4	85	69.9	48	101.5	94.1	85.6	64.8
